# Assay outcomes as filed in PubChem.
# Sampled rows, rich in hits. Any-hit rate of the full collection: about 2.6%.
# NadD inh – inhibitors of Staphylococcus aureus NadD; 360,000 tested, 0.78% active; inhibition, % at 20 µM; purified NadD enzyme, colorimetric absorbance read-out; in the data active means inhibition above about 26%
# Scp1 inh – blocks human Scp-1 phosphatase activity. Recombinant Scp1, phosphopeptide, malachite green phosphate absorbance. 340,000 tested, 0.88% active. Q9GZU7. AID 493091. inhibition, % at 20 µM;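 active means inhibition above about 50% at 20 µM, limit read from the data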;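 further: plate controls were DMSO wells with enzyme for no effect and wells lacking enzyme for full effect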
# Target sequence (Q9GZU7 76-261 limits assumed): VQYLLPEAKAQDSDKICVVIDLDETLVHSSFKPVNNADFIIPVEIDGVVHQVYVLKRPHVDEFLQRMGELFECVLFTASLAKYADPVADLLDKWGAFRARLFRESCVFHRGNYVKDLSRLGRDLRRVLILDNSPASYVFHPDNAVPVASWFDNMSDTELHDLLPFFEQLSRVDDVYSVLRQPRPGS
#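 System: SCP-1 catalytic domain; Reagent: Phospho 17-mer peptide substrate; Doses: one concentration, 20 µM, with 1.0% DMSO; Incubation: 45 min room-temperature reaction, 5 min colour, 30 min stabiliser; Signal: Phosphate-binding colour reagent, absorbance read at 630 nm.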
# LMPTP block – blocks human LMPTP phosphatase; P24666; recombinant LMPTP-A, OMFP fluorogenic substrate, fluorescence intensity; inhibition, % at 20 µM; 360,000 tested, 0.22% active;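 active means compounds that cut the enzyme signal by at least half of the control window in the single-dose screen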;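 further: plate controls were DMSO wells with enzyme plus substrate for no effect and substrate without enzyme for full effect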
# Target sequence (P24666 whole entry, looked up): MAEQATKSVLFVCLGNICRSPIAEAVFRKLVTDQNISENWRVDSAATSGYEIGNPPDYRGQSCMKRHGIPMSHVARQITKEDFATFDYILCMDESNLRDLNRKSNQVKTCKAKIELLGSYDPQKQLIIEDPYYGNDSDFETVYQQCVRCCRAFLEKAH
#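 Buffer or medium: Bis-Tris pH 6.0, DTT, detergent; Assay system: LMPTP-A enzyme; Quantity: 0.625 nM enzyme; Detection: endpoint fluorescence intensity; Times: 50 min dark incubation at room temperature; Controls: substrate-only low control, DMSO enzyme-plus-substrate high control; Doses: single 20 µM dose; Read-out: percent inhibition versus substrate-only and uninhibited controls; Reagent: 400 µM OMFP.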
# rCAG binder – binds r(CAG) RNA repeats; 370,000 tested, 1.3% active; r(CAG) RNA repeat, TO-PRO-1 dye displacement fluorescence; inhibition, % at 3 µM; AID 651821;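 active means inhibition above the plate cutoff, the mean of all test compounds on that plate plus 3 SD, cut at about 35% in these data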;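 further: 0% = DMSO alone and 100% = 100 µM mitoxantrone as full dye displacement; higher means more dye released from RNA so lower well fluorescence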
# STEP block – inhibitors of human striatal-enriched phosphatase STEP | P54829 | recombinant STEP, OMFP fluorogenic substrate, fluorescence | inhibition, % at 20 µM | 360,000 tested, 0.25% active;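 active means inhibition at 20 µM, scaled per plate between control wells, above about 37%, limit read from the data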;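 further: 0% = DMSO with enzyme and substrate and 100% = substrate only without enzyme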
#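 Material: STEP (striatal-enriched tyrosine phosphatase) enzyme, cell-free | Medium: 50 mM Bis-Tris pH 6.0 with 2.5 mM DTT and 0.005% Tween 20 | Read-out: Percent inhibition scaled to no-enzyme and uninhibited-enzyme controls, plate-pattern corrected | Signal: Fluorescence read at 480 nm ex / 540 nm em | Times: 20 min reaction, room temperature, in the dark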
# NadD inh conf – confirmation of Staphylococcus aureus NadD inhibitors; inhibition, % at 20 µM; purified S. aureus NadD, colorimetric enzyme assay; 2,000 tested, 13% active; shares compounds with NadD inh; in the data active means inhibition mostly above about 42%, no sharp cut-off; inactive means mostly below about 42%
# Numbers without * were called inactive; nt = not tested or not shown.
SMILES,NadD inh,Scp1 inh,LMPTP block,rCAG binder,STEP block,NadD inh conf
O=C(C[C@H]1C[C@H](C(=O)N2CCCCC2)[C@@]2(CCc3ccccc3)c3[nH]c4cc(-c5ccco5)ccc4c3CCN2C1=O)NCCC1=CCCCC1,56*,12,2,nt,4,13
Nc1ncc2c(n1)-c1cc(Cl)ccc1SC2,29*,4,-2,9,-8,5
CCN1CCc2c(sc3c2c(NCc2ccco2)nc2nnnn23)C1,38*,5,23,-3,7,8
COc1cccc(C2NC(=S)NC3=C2CCc2ccccc23)c1 (centres undefined),13,-6,-2,1,-2,nt
CC(C)c1ccc(NC(=O)COc2ccc(S(=O)(=O)N3CCOCC3)cc2)cc1,46*,9,47,5,-2,1
O=c1c(/C=N/Nc2ccccc2)c(Sc2nnnn2-c2ccccc2)nc2ccccn12,31*,-7,4,14,-17,6
O=C(CN1C(=O)/C(=C\C=C\c2ccccc2)SC1=S)Nc1ccc(F)cc1,14,-8,-2,13,0,nt
Cc1ccc(NC(=O)c2sc3nc4c(c(-c5ccco5)c3c2N)CCC4)cc1,31*,-5,1,24,1,-3
C/C=C/C(=O)N1CCc2cc(S(=O)(=O)N(C)Cc3ccco3)ccc21,nt,nt,nt,6,nt,nt
C[C@H](O)[C@@H]1CN2CCc3ccc(-c4ccc5c(c4)OCO5)cc3[C@@H]2C[C@@H]1N(C)CC1CCCCC1,nt,nt,nt,2,nt,nt
N#C[C@H](N)[C@H]1O[C@@H](n2ccc(=O)[nH]c2=O)[C@H](O)[C@@H]1O,nt,nt,nt,5,nt,nt
COC1=C[C@H](C(=O)NC2CCN(Cc3ccccc3)CC2)[C@@]2(C)Cc3ccccc3[C@H]2CC1=O,nt,nt,nt,-1,nt,nt
COC(=O)c1ccc2c(=O)[nH]c(CN3c4ccccc4CC3C)nc2c1 (centres undefined),50*,-7,4,19,0,6
COC(=O)[C@]12CCCCC=C1N(Cc1ccc(OC)cc1)C(=O)[C@@H]2CC(=O)N1CCN(C(=O)C2CC2)CC1,nt,nt,nt,0,nt,nt
CCOc1ccc(-n2c(SCC(=O)Nc3cccc4ccccc34)nnc2-c2ccccc2)cc1,nt,nt,nt,4,nt,nt
O=C(CCCN1C(=O)S/C(=C\C=C\c2ccccc2)C1=O)Nc1ccc(O)cc1,4,-10,1,9,-2,nt
CCn1c2ccccc2c2cc(N=C3SC(CC(=O)Nc4ccccc4)C(=O)N3C)ccc21 (centres undefined),31*,-4,5,2,2,19
CCOc1ccccc1NC(=O)CSC1=C(C#N)C(c2ccco2)C(C(=O)Nc2nc3ccccc3s2)=C(C)N1 (centres undefined),42*,-3,-1,16,1,29
CCCCCN1CCCCC(NC(=O)c2cccc(F)c2)C1=O (centres undefined),nt,nt,nt,-3,nt,nt
CC(=O)CC[C@H]1CC[C@]2(CCCN(C(=O)C(C)(C)C)C2)O1,nt,nt,nt,2,nt,nt
C#CCN(C[C@H]1[C@H](OC(=O)Nc2cccs2)[C@H](OC(=O)Nc2cccs2)C[C@H]2C(=O)N(c3ccccc3)C(=O)[C@@H]12)S(=O)(=O)c1ccc(C)cc1,35*,nt,2,26,3,50*
COc1ccc(-c2ccc3[nH]c4c(c3c2)CCN2C(=O)[C@@H]([C@H](C)O)[C@@H](N(C)C(=O)Nc3cc(Cl)cc(Cl)c3)C[C@@H]42)cc1,31*,nt,5,11,-1,23
C#CCNC(=O)C[C@@H]1C(=O)N(CCc2ccc(Cl)cc2)/C2=C/CCCCC[C@@]21C(=O)OCC,nt,nt,nt,2,nt,nt
C=CCn1c(=NC(=O)c2cc(-c3cccs3)nc3ccccc23)sc2cc(S(N)(=O)=O)ccc21,51*,45,2,30,4,59*
CN(C)c1ccc(-c2cccc(C3CC=CC4C3C(=O)N(Cc3ccccc3)C4c3ccc4ccccc4c3)c2)cc1 (centres undefined),32*,3,3,5,2,13
SMILES,NadD inh,Scp1 inh,LMPTP block,rCAG binder,STEP block,NadD inh conf
COc1ccc(-c2c3c([nH]c(=S)c2C#N)CCC3)cc1,36*,-2,-1,16,-5,17
CC(C)C[C@@H](CN1CCC[C@@H]1CN1C(=S)NC[C@@H]1Cc1ccc(O)cc1)N1C[C@H](Cc2ccc(O)cc2)N(CCc2ccccc2)C1=S,40*,nt,2,12,3,28
Cc1[nH]n(-c2ccc([N+](=O)[O-])cc2)c(=O)c1C=NCC1CCCO1 (centres undefined),-8,-1,0,4,0,nt
COC(=O)[C@]12CCCCC=C1N(Cc1ccc(OC)cc1)C(=O)[C@@H]2CC(=O)N1CCC(c2ccccc2)CC1,nt,nt,nt,8,nt,nt
Cc1ccc(CNC(=O)c2ccc(N3CCC4(CC3)CC(c3ccccc3)=NO4)c(NC(=O)c3ccccc3)c2)cc1,20,1,4,5,2,nt
Nc1c(C(=O)c2ccccc2)sc2snc(SCC(=O)c3ccccc3)c12,37*,-14,2,16,5,3
CC(=O)c1cc(-c2cccc(C#N)c2)c(=O)n2c1CCC2,nt,nt,nt,4,nt,nt
CCOC(=O)c1sc(NC(=O)c2cc3n(n2)C(C(F)(F)F)CC(c2cccs2)N3)c(C(=O)OCC)c1C (centres undefined),30*,-18,4,3,1,3
CC(C)CNC(=O)C1Nc2ccccc2C2C=CCC12 (centres undefined),12,0,0,21,-1,nt
Cc1ccc(C(=O)NCCCNC(=O)COc2ccc(Cl)cc2)cn1,-1,-5,-2,-3,-2,nt
O=C(Nc1ccc(C(=O)O)cc1)Nc1cccc([N+](=O)[O-])c1,-3,-15,-1,0,-3,nt
CCn1c(SCC(=O)N/N=C/c2cccc(Oc3ccccc3)c2)nnc1-c1ccccc1,nt,nt,nt,3,nt,nt
O=C1NC[C@H](Cc2ccc(O)cc2)N(C[C@@H]2CCCN2C[C@H](Cc2ccccc2)N2C[C@H](Cc3ccc(O)cc3)N(CC3CCCCC3)C(=O)C2=O)C1=O,41*,nt,5,5,nt,41
Cc1ccc(NC(=O)Nc2nc3ccccc3s2)cc1NC(=O)Nc1nc2ccccc2s1,28*,-4,2,28,0,8
CC(C)Cn1c(=O)c(C(=O)Nc2ccccc2S(N)(=O)=O)c(O)c2ccccc21,33*,-6,3,8,2,65*
CCN(CC)C(=O)CC[C@@H]1CC[C@]2(CCCN(S(C)(=O)=O)C2)O1,nt,nt,nt,0,nt,nt
CC(=O)c1nn(-c2cccc(Br)c2)cc1C(=O)c1ccco1,3,0,1,1,1,nt
CCCn1c(=O)c2c(C(=O)OCC)cc(-c3ccco3)nc2n(CCC)c1=O,-3,12,-1,0,-2,nt
O=C(N=c1ccn(-c2nc3ccccc3nc2NS(=O)(=O)c2ccc(Cl)cc2)cc1)c1cccs1,29*,4,5,4,0,4
